# Active and inactive are the calls of the source. No cut-off for these calls is given here.
# Assays:
# [1] = tested on: Mycobacterium tuberculosis; assay: Antitubercular activity against Mycobacterium tuberculosis H37Ra infected in THP-1 macrophages measured after 5 days post infection by luciferase reporter gene assay; assay type: functional; conditions: THP-1, 120 h
# Method in brief: (§1)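 Firefly luciferase reporter Mtb infected THP-1 cells. Bacterial growth was read by luminescence five days post-infection, and the value was reported as the 50% inhibitory concentration. The assay medium used glucose and glycerol as the carbon source.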
# [2] = Metabolic stability in rat liver microsomes assessed as compound remaining at 1 uM measured after 30 mins; assay type: ADME, microsome; conditions: read-out: Stability
# [3] = tested on: Mycobacterium tuberculosis; assay: Antitubercular activity against Mycobacterium tuberculosis Erdman BSL3 infected in BALB/c mouse assessed as reduction in colony forming units in lung homogenates at 100 mg/kg administered daily via oral gavage for 5 days per week for 4 weeks; assay type: functional, organism-based; conditions: Mycobacterium tuberculosis str. Erdman = ATCC 35801
# Method in brief: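 BALB/c mice were infected intranasally with 10^6 cfu of the Erdman isolate, six mice per group. Dosing was 100 mg/kg daily, 5 days/week, for four weeks. Lung homogenates were plated for cfu. An early-control group was killed at the start of therapy to set the infection load, and a late-control group marked the endpoint and confirmed virulence. Rifampin at 10 mg/kg was the positive control.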
# [4] = tested on: Mycobacterium tuberculosis; assay: Antitubercular activity against Mycobacterium tuberculosis H37Ra BSL2 infected in THP-1 macrophages after 5 days post infection by luciferase reporter gene assay; assay type: functional; conditions: H37Ra BSL2, THP-1, 120 h; method in brief: as §1
# [5] = tested on: Mycobacterium tuberculosis; assay: Antitubercular activity against Mycobacterium tuberculosis H37Ra BSL2 cultured in broth; assay type: functional
# Method in brief: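 BSL2 H37Ra broth assay. MIC was taken as the concentration (μM) giving 70% growth inhibition versus control wells.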
# [6] = tested on: Mycobacterium tuberculosis; assay: Antitubercular activity against Mycobacterium tuberculosis Erdman BSL3 infected in THP-1 macrophages using middlebrook 7H9 broth media after 5 days post infection by luciferase reporter gene assay; assay type: functional, Mycobacterium tuberculosis str. Erdman = ATCC 35801; conditions: BSL3, 120 h
# [7] = tested on: Mycobacterium tuberculosis; assay: Antitubercular activity against Mycobacterium tuberculosis H37Rv BSL3 infected in THP-1 macrophages using middlebrook 7H12 broth media after 5 days post infection by luciferase reporter gene assay; assay type: functional; conditions: H37Rv BSL3, THP-1, 120 h
# [8] = tested on: Mycobacterium tuberculosis; assay: Antitubercular activity against Mycobacterium tuberculosis H37Rv BSL3 infected in THP-1 macrophages under anaerobic condition after 5 days post infection by luciferase reporter gene assay; assay type: functional; conditions: H37Rv BSL3, THP-1, 120 h
# [9] = tested on: Mycobacterium tuberculosis; assay: Antitubercular activity against Mycobacterium tuberculosis Erdman BSL3 infected in THP-1 macrophages using middlebrook 7H12 broth media after 5 days post infection by luciferase reporter gene assay; assay type: functional, Mycobacterium tuberculosis str. Erdman = ATCC 35801; conditions: BSL3, THP-1, 120 h
# [10] = Clearance in mouse at 1 mg/kg, iv; assay type: ADME, organism-based; conditions: in vivo
# Method in brief: (§2)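 Mouse pharmacokinetics after 3 mg/kg oral or 1 mg/kg intravenous dosing. Clearance is in mL/min/kg. AUC is in μg*h/mL, with oral exposure normalised to the actual dose.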
# [11] = Half life in mouse at 3 mg/kg, po or 1 mg/kg, iv; assay type: ADME, organism-based; conditions: in vivo; method in brief: as §2
# [12] = tested on: Mus musculus; assay: Dose normalized AUC in mouse at 3 mg/kg, po or 1 mg/kg, iv; assay type: ADME, organism-based; conditions: in vivo; method in brief: as §2
# [13] = tested on: Mycobacterium tuberculosis; assay: Antitubercular activity against Mycobacterium tuberculosis H37Rv BSL3 infected in THP-1 macrophages using middlebrook 7H9 broth media after 5 days post infection by luciferase reporter gene assay; assay type: functional; conditions: H37Rv BSL3, THP-1, 120 h
compound,measurement,setting,value
CCCCc1ccc(Nc2nc(C)cs2)cc1,IC50,[1],< 0.005 µM
same,"remaining at 0.5 h, 1 µM",[2],1%
same,Activity,[3],inactive
same,IC50,[4],0.04 µM
same,MIC70,[5],0.04 µM
same,MIC90,[6],7 µM
same,IC50,[7],47 µM
same,IC50,[8],12 µM
same,IC50,[9],> 100 µM
O=C(O)Cc1csc(Nc2ccc(OCCC(F)(F)F)cc2)n1,IC50,[1],0.27 µM
same,clearance,[10],0.09 L/h/kg
same,half-life,[11],1.6 h
same,AUC/dose,[12],15 µg·h/mL
Cc1ccc(Nc2nc(C)cs2)cc1,IC50,[1],> 20 µM
CCCCc1ccc(Nc2nc(C(C)(C)C(=O)O)cs2)cc1,IC50,[1],0.14 µM
same,clearance,[10],1.08 L/h/kg
same,half-life,[11],5 h
same,AUC/dose,[12],1.4 µg·h/mL
CCCCCCc1ccc(Nc2nc(C)cs2)cc1,IC50,[1],0.05 µM
CCCCCc1ccc(Nc2nc(C)cs2)cc1,IC50,[1],0.04 µM
same,"remaining at 0.5 h, 1 µM",[2],3%
CO[C@H]1/C=C/O[C@@]2(C)Oc3c(C)c(O)c4c(O)c(c(/C=N/N5CCN(C)CC5)c(O)c4c3C2=O)NC(=O)/C(C)=C\C=C\[C@H](C)[C@H](O)[C@@H](C)[C@@H](O)[C@@H](C)[C@H](OC(C)=O)[C@@H]1C [RIFAMPIN],IC50,[4],0.03 µM
same,MIC70,[5],0.08 µM
CCc1ccc(Nc2nc(C)cs2)cc1,IC50,[1],0.12 µM
same,"remaining at 0.5 h, 1 µM",[2],0%
Cc1csc(Nc2ccc(OC3CCCC3)cc2)n1,IC50,[1],0.07 µM
same,"remaining at 0.5 h, 1 µM",[2],10%
CCCCc1ccc(Nc2nc(C(=O)O)cs2)cc1,IC50,[1],> 20 µM
Cc1csc(Nc2ccc(OCCO)cc2)n1,IC50,[1],3.19 µM
same,"remaining at 0.5 h, 1 µM",[2],73%
CCCCc1ccc(Nc2nc(CC(=O)O)c(Cl)s2)cc1,IC50,[1],0.07 µM
same,clearance,[10],0.3 L/h/kg
same,half-life,[11],1.1 h
same,AUC/dose,[12],6 µg·h/mL
same,Activity,[3],inactive
same,IC50,[4],0.07 µM
same,MIC70,[5],0.39 µM
same,IC50,[13],6.3 µM
same,MIC90,[6],12.5 µM
same,IC50,[7],> 100 µM
same,IC50,[8],5.6 µM
same,IC50,[9],54 µM
CCC(C)c1ccc(Nc2nc(C)cs2)cc1 (stereo not drawn),IC50,[1],< 0.04 µM
same,"remaining at 0.5 h, 1 µM",[2],0%
CCCCc1ccc(Nc2nc(CC(=O)O)c(C)s2)cc1,IC50,[1],0.1 µM
same,clearance,[10],0.42 L/h/kg
same,half-life,[11],1.1 h
same,AUC/dose,[12],4.8 µg·h/mL

# From ChEMBL document CHEMBL4043143, “2-N-Arylthiazole inhibitors of Mycobacterium tuberculosis” (Bioorg Med Chem Lett, 2017)
